According to ChEMBL document CHEMBL1146755, “Potent nonpeptide vasopressin receptor antagonists based on oxazino- and thiazinobenzodiazepine templates” (Bioorg Med Chem Lett, 2004):

How the values were obtained:
Vasopressin V2 receptor [1] = target: T1, Vasopressin V2 receptor (Homo sapiens, UniProt P30518); assay: Inhibition of 1 nM AVP-induced cAMP accumulation in cells expressing human vasopressin V2 receptor; assay type: functional
Procedure, shortened: (§1)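 HEK-293 cells expressing human receptor stimulated with 1 nM AVP; antagonism read as change in intracellular Ca2+ (V1a) or cAMP accumulation (V2).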

Vasopressin V2 receptor [2] = target: T1, Vasopressin V2 receptor; assay: Inhibition of [3H]AVP binding to recombinant human vasopressin V2 receptor
Procedure, shortened: (§2)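 Competition binding on membranes from HEK-293 cells transfected with recombinant human V1a or V2 receptor; Ki values reported in nM.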

Vasopressin V1a receptor [3] = target: T2, Vasopressin V1a receptor (Homo sapiens, UniProt P37288); assay: Inhibition of 1 nM AVP-induced calcium mobilisation in cells expressing human vasopressin V1a receptor; procedure, shortened: as §1
Target sequence in this assay (P37288 whole entry): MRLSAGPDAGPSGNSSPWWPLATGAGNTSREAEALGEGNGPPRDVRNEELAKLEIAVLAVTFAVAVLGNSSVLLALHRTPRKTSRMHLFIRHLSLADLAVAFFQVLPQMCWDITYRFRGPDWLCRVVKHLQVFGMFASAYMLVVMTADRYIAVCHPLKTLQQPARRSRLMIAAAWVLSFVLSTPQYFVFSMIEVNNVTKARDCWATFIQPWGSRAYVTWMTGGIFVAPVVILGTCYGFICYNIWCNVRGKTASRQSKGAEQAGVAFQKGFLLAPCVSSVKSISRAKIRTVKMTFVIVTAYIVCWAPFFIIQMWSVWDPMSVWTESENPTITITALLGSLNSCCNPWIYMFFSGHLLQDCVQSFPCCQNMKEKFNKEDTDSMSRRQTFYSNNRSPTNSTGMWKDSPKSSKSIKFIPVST

Vasopressin V1a receptor [4] = target: T2, Vasopressin V1a receptor; assay: Inhibition of [3H]AVP binding to recombinant human vasopressin V1a receptor at 1000 nM
Target sequence in this assay (P37288 whole entry, looked up): as the sequence (P37288 whole entry) above

Vasopressin V1a receptor [5] = target: T2, Vasopressin V1a receptor; assay: Inhibition of [3H]AVP binding to recombinant human vasopressin V1a receptor; procedure, shortened: as §2
Target sequence in this assay (P37288 whole entry): as above

Vasopressin V1a receptor [6] = target: T2, Vasopressin V1a receptor; assay: Inhibition of [3H]AVP binding to recombinant human vasopressin V1a receptor at 100 nM
Target sequence in this assay (P37288 whole entry, looked up): as the sequence (P37288 whole entry) above

T1 sequence (P30518 whole entry): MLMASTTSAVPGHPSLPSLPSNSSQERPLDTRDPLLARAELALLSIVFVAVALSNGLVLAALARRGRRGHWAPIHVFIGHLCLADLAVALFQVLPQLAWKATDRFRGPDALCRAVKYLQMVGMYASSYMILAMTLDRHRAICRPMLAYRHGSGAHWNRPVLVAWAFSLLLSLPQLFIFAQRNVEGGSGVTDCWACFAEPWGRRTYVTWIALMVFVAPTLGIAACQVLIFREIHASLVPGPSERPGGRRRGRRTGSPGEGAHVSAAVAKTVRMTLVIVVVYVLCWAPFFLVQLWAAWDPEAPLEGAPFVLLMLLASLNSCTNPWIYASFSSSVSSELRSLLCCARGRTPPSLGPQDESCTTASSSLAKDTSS

SMILES	Ki (Vasopressin V2 receptor [1]) [nM]	Ki (Vasopressin V2 receptor [2]) [nM]	Ki (Vasopressin V1a receptor [3]) [nM]	inhibition (Vasopressin V1a receptor [4]) [%]	Ki (Vasopressin V1a receptor [5])	inhibition (Vasopressin V1a receptor [6]) [%]
O=C(Nc1ccc(C(=O)N2C[C@H]3COCCN3Cc3ccccc32)c(Cl)c1)c1cc(F)ccc1-c1ccccc1	12	11	6400	62		
O=C(Nc1ccc(C(=O)N2CC3CS(=O)(=O)CCN3Cc3ccccc32)cc1)c1ccccc1-c1ccccc1 (centres undefined)	40	65	1400		Not Active	
O=C(Nc1ccc(C(=O)N2C[C@H]3COCCN3Cc3ccccc32)c(Cl)c1)c1cc(O)ccc1-c1ccccc1	70	13	1900		Not Active	
O=C(Nc1ccc(C(=O)N2CC3COCCN3Cc3ccccc32)c(Cl)c1)c1ccccc1-c1ccccc1 (single isomer, unassigned)	170	15	14000		640 nM	
O=C(Nc1ccc(C(=O)N2CC3CSCCN3Cc3ccccc32)c(F)c1)c1ccccc1-c1ccccc1 (centres undefined)		10			Not Active	
COc1ccc(-c2ccccc2C(=O)Nc2ccc(C(=O)N3C[C@H]4COCCN4Cc4ccccc43)c(Cl)c2)cc1	3	2.8	1900		Not Active	
COc1ccc(-c2ccccc2)c(C(=O)Nc2ccc(C(=O)N3C[C@H]4COCCN4Cc4ccccc43)c(Cl)c2)c1		17			Not Active	
O=C(Nc1ccc(C(=O)N2C[C@H]3COCCN3Cc3ccccc32)c(Cl)c1)c1ccccc1-c1ccc(O)cc1	11	4.2	4200		Not Active	
O=C(Nc1ccc(C(=O)N2CC3CSCCN3Cc3cccc(Cl)c32)cc1)c1ccccc1-c1ccccc1 (centres undefined)		10			Not Active	
Cc1ccc2c(c1)N(C(=O)c1ccc(NC(=O)c3ccccc3-c3ccccc3)cc1)CC1CSCCN1C2 (centres undefined)	23	8	14000		18 nM	
O=C(Nc1ccc(C(=O)N2C[C@H]3COCCN3Cc3ccccc32)c(Cl)c1)c1ccccc1-c1cccc(O)c1	20	5	11000		Not Active	
O=C(Nc1ccc(C(=O)N2CC3CSCCN3Cc3ccc(F)c(F)c32)cc1)c1ccccc1-c1ccccc1 (centres undefined)		18			Not Active	
Cc1cc(NC(=O)c2ccccc2-c2ccccc2)ccc1C(=O)N1CC2CSCCN2Cc2ccccc21 (centres undefined)		10			Not Active	
O=C(Nc1ccc(C(=O)N2CC3CSCCN3Cc3ccccc32)c(Cl)c1)c1cc(F)ccc1-c1ccccc1 (centres undefined)	70	37	14000		Not Active	
O=C(Nc1ccc(C(=O)N2CC3CSCCN3Cc3ccc(F)cc32)cc1)c1ccccc1-c1ccccc1 (centres undefined)		9			Not Active	
O=C(Nc1ccc(C(=O)N2C[C@H]3CSCCN3Cc3ccccc32)c(Cl)c1)c1ccccc1-c1ccccc1	17	3.7	14000		250 nM	

SMILES	Ki (Vasopressin V2 receptor [1]) [nM]	Ki (Vasopressin V2 receptor [2]) [nM]	Ki (Vasopressin V1a receptor [3]) [nM]	inhibition (Vasopressin V1a receptor [4]) [%]	Ki (Vasopressin V1a receptor [5])	inhibition (Vasopressin V1a receptor [6]) [%]
COc1cc(NC(=O)c2ccccc2-c2ccccc2)ccc1C(=O)N1CC2CSCCN2Cc2ccccc21 (centres undefined)		15			Not Active	
Cc1ccc(F)cc1C(=O)Nc1ccc(C(=O)N2CC3CSCCN3Cc3ccccc32)c(Cl)c1 (centres undefined)	300	60	14000		Not Active	
COc1ccc(C(=O)Nc2ccc(C(=O)N3C[C@H]4COCCN4Cc4ccccc43)c(Cl)c2)c(-c2ccccc2)c1	5	4.2	1300		Not Active	
O=C(Nc1ccc(C(=O)N2CC3CSCCN3Cc3ccccc32)cc1)c1ccccc1-c1ccccc1 (centres undefined)			8000		49 nM	
O=C(Nc1ccc(C(=O)N2C[C@H]3COCCN3Cc3ccccc32)c(Cl)c1)c1ccccc1-c1ccccc1	4	0.9	600		24 nM	
Cc1ccc(F)cc1C(=O)Nc1ccc(C(=O)N2Cc3cccn3Cc3ccccc32)c(Cl)c1 [LIXIVAPTAN]	23	2.3	6000		44 nM	
O=C(Nc1ccc(C(=O)N2CC3CSCCN3Cc3ccccc32)c(Cl)c1)c1ccc(F)cc1-c1ccccc1 (centres undefined)		3.7			410 nM	
Cc1ccc(F)cc1C(=O)Nc1ccc(C(=O)N2C[C@H]3COCCN3Cc3ccccc32)c(Cl)c1	12	2.8	2000		100 nM	
O=C(Nc1ccc(C(=O)N2C[C@H]3CSCCN3Cc3ccccc32)cc1)c1ccccc1-c1ccccc1			1400		84 nM	
O=C(Nc1ccc(C(=O)N2C[C@@H]3CSCCN3Cc3ccccc32)cc1)c1ccccc1-c1ccccc1			1300		290 nM	
O=C(Nc1ccc(C(=O)N2C[C@H]3COCCN3Cc3ccccc32)cc1)c1ccccc1-c1ccccc1	16	3.7				69
O=C(Nc1ccc(C(=O)N2CC3CSCCN3Cc3ccccc32)c(Cl)c1)c1ccccc1-c1ccccc1 (centres undefined)		11			490 nM	
O=C(Nc1ccc(C(=O)N2CC3CSCCN3Cc3ccccc32)c(O)c1)c1ccccc1-c1ccccc1 (centres undefined)		3.2			110 nM	
O=C(Nc1ccc(C(=O)N2C[C@H]3COCCN3Cc3ccccc32)c(Cl)c1)c1ccc(F)cc1-c1ccccc1	2	1.9	700		Not Active	
COc1cccc(-c2ccccc2C(=O)Nc2ccc(C(=O)N3C[C@H]4COCCN4Cc4ccccc43)c(Cl)c2)c1	2	3.7	3400		Not Active	
O=C(Nc1ccc(C(=O)N2C[C@H]3COCCN3Cc3ccccc32)c(Cl)c1)c1ccc(O)cc1-c1ccccc1			1600		30 nM	
